From article PMC12640659 (Chemmedchem, 2025)
Converted amounts (≈) assume the structure as drawn. Read-outs that look alike come from different tables or passages of the source.

Assays:
S. aureus ATCC 12600 [1] = experiment: Antibacterial resazurin assay, S. aureus; type: cell-based, Staphylococcus aureus; settings: for MIC: Staphylococcus aureus, ATCC12600, 6 h, read-out: MIC S. aureus; for MIC S. aureus: resazurin, 6 h, mean ± SD
How it was run: (§1)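 Twofold dilutions of test compound (100–0.78 μM) were incubated with mid-log bacteria in LB broth at 37 °C for 6 h. Precultures were grown in LB for P. aeruginosa, S. aureus and E. coli, and in TSB for A. baumannii and K. pneumoniae. Cultures were diluted 1:1000, except S. aureus at 1:500. Resazurin (0.13 mg mL−1 solution) was added for 15–30 min and fluorescence read at 560/590 nm. Assays were run in duplicate with novobiocin and nalidixic acid controls, and MIC was fitted by nonlinear regression.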

S. aureus ATCC 12600 [2] = experiment: Time-kill kinetics, S. aureus; type: cell-based, Staphylococcus aureus; settings: at 1x and 4x MICs, up to 5 h
How it was run: (§2)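 At 0.5, 1, 2, 3, 4 and 5 h, samples were pelleted, resuspended in 10 mM MgSO4 and serially diluted tenfold. Dilutions were spotted on LB agar for 16 h at 37 °C, and growth was compared visually with the untreated control.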

[3] = test system: MDA‐MB‐231 triple‐negative breast cancer (TNBC) cell line; experiment: Resazurin cytotoxicity assay, MDA-MB-231; type: cell-based; settings: for IC50: read-out: IC50 MDA‐MB231; for SI (MDA‐MB231): selectivity index versus nontumorigenic MCF12A
How it was run: (§3)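 Cells were seeded at 5.0 × 10^3 per well and left to attach overnight at 37 °C, 9% CO2, then treated with test compound for 96 h. A […] resazurin solution was added for 2–4 h at 37 °C and fluorescence read at ex 560/em 590 nm. Assays were run in triplicate, and IC50 was obtained by nonlinear regression.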

E. coli ATCC 10536 [4] = experiment: Antibacterial resazurin assay, E. coli; type: cell-based, Escherichia coli; settings: for MIC E. coli: resazurin, 6 h, mean ± SD; for MIC: Escherichia coli, ATCC10536, 6 h, read-out: MIC E. coli
How it was run: as §1

HCC70 TNBC cell line = experiment: Resazurin cytotoxicity assay, HCC70; type: cell-based; settings: for IC50: read-out: IC50 HCC70; for SI (HCC70): selectivity index versus nontumorigenic MCF12A
How it was run: as §3

[5] = test system: K. pneumoniae ST512‐K30BO; experiment: Antibacterial resazurin assay, drug-resistant K. pneumoniae; type: cell-based, Klebsiella pneumoniae; settings: 6 h; for MIC K. pneumoniae: resazurin, drug‐resistant ST512 strain, sixth column pair of SI-15; for MIC: Klebsiella pneumoniae, read-out: MIC K. pneumoniae
How it was run: as §1

P. aeruginosa ATCC 27853 = experiment: Antibacterial resazurin assay, P. aeruginosa; type: cell-based, Pseudomonas aeruginosa; settings: for MIC P. aeruginosa: resazurin, 6 h, mean ± SD; for MIC: Pseudomonas aeruginosa, ATCC27853, 6 h, read-out: MIC P. aeruginosa
How it was run: as §1

[6] = test system: MCF‐7 hormone receptor‐positive breast cancer cell line; experiment: Resazurin cytotoxicity assay, MCF7; type: cell-based; settings: for IC50: read-out: IC50 MCF7; for SI (MCF7): selectivity index versus nontumorigenic MCF12A
How it was run: as §3

A. baumannii ATCC 19606 = experiment: Antibacterial resazurin assay, A. baumannii; type: cell-based, Acinetobacter baumannii; settings: for MIC A. baumannii: resazurin, 6 h, mean ± SD; for MIC: Acinetobacter baumannii, ATCC19606, 6 h, read-out: MIC A. baumannii
How it was run: as §1

[7] = test system: nontumorigenic breast epithelial cell line MCF12A; experiment: Resazurin cytotoxicity assay, MCF12A; type: cell-based; settings: Homo sapiens, MCF-12A, 96 h, read-out: IC50 MCF12A
How it was run: as §3

HeLa cells = experiment: Cytotoxicity against HeLa cells; type: cell-based; settings: Homo sapiens, read-out: IC50 HeLa cell
E. coli ATCC 10536 [8] = experiment: Time-kill kinetics, E. coli; type: cell-based, Escherichia coli; settings: at 1x and 4x MICs, up to 5 h
How it was run: as §2

[9] = resazurin, 96 h, mean ± SD (n = 3)

## CO[C@@H]1[C@@H](OC(N)=O)[C@@H](O)[C@H](Oc2ccc3c(O)c(NC(=O)c4ccc(O)c(CC=C(C)C)c4)c(=O)oc3c2C)OC1(C)C [Novobiocin, reference compound]
S. aureus ATCC 12600 [1]
  MIC: 0.002 ± 0.002 µM (≈ 0.00123 µg/mL)
S. aureus ATCC 12600 [2]
  Bactericidal endpoint, S. aureus, in words: did not achieve bactericidal endpoints

## rhizochalinin C [Compound 3b]
[3]; [9]
  IC50: 6.78 ± 1.2 µM
[3]
  SI (MDA‐MB231): 4.3
E. coli ATCC 10536 [4]
  MIC E. coli: >50 µM
HCC70 TNBC cell line; [9]
  IC50: 6.43 ± 1.1 µM
HCC70 TNBC cell line
  SI (HCC70): 4.5
[5]
  MIC K. pneumoniae: >50 µM
S. aureus ATCC 12600 [1]
  MIC S. aureus: >50 µM
P. aeruginosa ATCC 27853
  MIC P. aeruginosa: >50 µM
[6]; [9]
  IC50: 26.4 ± 1.2 µM
[6]
  SI (MCF7): 1.1
A. baumannii ATCC 19606
  MIC A. baumannii: >50 µM

## tetraperbenzoyl rhizochalinin [Compound 2c]
E. coli ATCC 10536 [4]
  MIC E. coli: >50 µM
[5]
  MIC K. pneumoniae: >50 µM
S. aureus ATCC 12600 [1]
  MIC S. aureus: >50 µM
P. aeruginosa ATCC 27853
  MIC P. aeruginosa: >50 µM
A. baumannii ATCC 19606
  MIC A. baumannii: >50 µM

## CC(N)C(O)CCCCCCCCCCCCCCC(=O)CCCCCCCC(O)C(C)N (stereo not shown) [Compound 2b, rhizochalinin]
[3]; [9]
  IC50: 6.78 ± 1.3 µM
[3]
  SI (MDA‐MB231): 3.1
E. coli ATCC 10536 [4]
  MIC E. coli: 49.1 ± 3.42 µM (≈ 23.1 µg/mL)
HCC70 TNBC cell line; [9]
  IC50: 4.97 ± 1.2 µM
HCC70 TNBC cell line
  SI (HCC70): 4.2
[5]
  MIC K. pneumoniae: 23.78 ± 0.15 µM (≈ 11.2 µg/mL)
P. aeruginosa ATCC 27853
  MIC P. aeruginosa: >50 µM
[6]; [9]
  IC50: 21.4 ± 1.2 µM
[6]
  SI (MCF7): 1.0
A. baumannii ATCC 19606
  MIC A. baumannii: 55.7 ± 0.85 µM (≈ 26.2 µg/mL)

## pentaperbenzoyl rhizochalinin C [Compound 3c]
E. coli ATCC 10536 [4]
  MIC E. coli: >50 µM
[5]
  MIC K. pneumoniae: >50 µM
S. aureus ATCC 12600 [1]
  MIC S. aureus: >50 µM
P. aeruginosa ATCC 27853
  MIC P. aeruginosa: >50 µM
A. baumannii ATCC 19606
  MIC A. baumannii: >50 µM

## N.N.[Cl][Pt][Cl] [Cisplatin, reference compound]
[3]; [9]
  IC50: 18.1 ± 1.2 µM
[3]
  SI (MDA‐MB231): 0.6
HCC70 TNBC cell line; [9]
  IC50: 2.6 ± 1.2 µM
HCC70 TNBC cell line
  SI (HCC70): 4.5
[6]; [9]
  IC50: 4.4 ± 1.2 µM
[6]
  SI (MCF7): 2.5

## C[C@@H](N)[C@H](O)CCCCCCCC(=O)CCCCCCCCCCCCCC[C@@H](O[C@@H]1O[C@H](CO)[C@H](O)[C@H](O)[C@H]1O)[C@@H](C)N [Compound 2, rhizochalin]
[7]
  IC50: 4.25 ± 1.28 µM
[3]; Homo sapiens, MDA-MB-231, 96 h
  IC50: 4.59 ± 1.22 µM
[3]
  SI (MDA‐MB231): 1.0
E. coli ATCC 10536 [4]
  MIC: 6.15 ± 0.04 µM (≈ 3.89 µg/mL)
HCC70 TNBC cell line; Homo sapiens, HCC70, 96 h
  IC50: 1.94 ± 1.13 µM
HCC70 TNBC cell line
  SI (HCC70): 2.2
[5]
  MIC: 8.52 ± 3.1 µM (≈ 5.39 µg/mL)
S. aureus ATCC 12600 [1]
  MIC: 3.64 ± 0.47 µM (≈ 2.3 µg/mL)
P. aeruginosa ATCC 27853
  MIC: 3.84 ± 0.82 µM (≈ 2.43 µg/mL)
[6]; Homo sapiens, MCF7, 96 h
  IC50: 2.43 ± 1.17 µM
[6]
  SI (MCF7): 1.8
A. baumannii ATCC 19606
  MIC: 6.29 ± 0.02 µM (≈ 3.98 µg/mL)
HeLa cells
  IC50: 7.11 µM

## oceanin [Compound 4b]
[3]; [9]
  IC50: 6.36 ± 1.4 µM
[3]
  SI (MDA‐MB231): 10.4
E. coli ATCC 10536 [4]
  MIC E. coli: >50 µM
HCC70 TNBC cell line; [9]
  IC50: 117 ± 1.4 µM
HCC70 TNBC cell line
  SI (HCC70): 0.6
[5]
  MIC K. pneumoniae: >50 µM
S. aureus ATCC 12600 [1]
  MIC S. aureus: >50 µM
P. aeruginosa ATCC 27853
  MIC P. aeruginosa: >50 µM
[6]; [9]
  IC50: 8.39 ± 1.39 µM
[6]
  SI (MCF7): 7.9
A. baumannii ATCC 19606
  MIC A. baumannii: >50 µM

## pentaperbenzoyl oceanin [Compound 4c]
E. coli ATCC 10536 [4]
  MIC E. coli: >50 µM
[5]
  MIC K. pneumoniae: >50 µM
S. aureus ATCC 12600 [1]
  MIC S. aureus: >50 µM
P. aeruginosa ATCC 27853
  MIC P. aeruginosa: >50 µM
A. baumannii ATCC 19606
  MIC A. baumannii: >50 µM

## CCn1cc(C(=O)O)c(=O)c2ccc(C)nc21 [Nalidixic acid, reference compound]
E. coli ATCC 10536 [4]
  MIC: 0.47 ± 0.22 µM (≈ 0.109 µg/mL)
E. coli ATCC 10536 [8]
  Bactericidal endpoint, E. coli, in words: did not achieve bactericidal endpoints
[5]
  MIC: 28.8 ± 1.09 µM (≈ 6.7 µg/mL)
P. aeruginosa ATCC 27853
  MIC: 0.17 ± 0.01 µM (≈ 0.0395 µg/mL)
A. baumannii ATCC 19606
  MIC: 1.28 ± 0.92 µM (≈ 0.297 µg/mL)
